We go through one compound from ChEMBL document CHEMBL1142961, “Novel selective inhibitors of the zinc plasmodial aminopeptidase PfA-M1 as potential antimalarial agents” (J Med Chem, 2007).

Bounds are passed on as bounds.

The nature of series [1]: Stability in Zucker FA/FA rat plasma at 37degC. The class given is ADME, organism-based. The settings on record: read-out: Stability (converted). The method in brief:
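Compound at 100 µM final in male Zucker FA/FA rat plasma, stirred at 37 °C. Samples taken from 0 to 96 h, acidified with 0.14 M phosphoric acid and spiked with internal standard. Extracted three times with AcOEt and quantified by LC-MS-MS (MRM). Half-life derived.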

Series [2] can be described thus: Solubility at pH 7.4. The class given is physicochemical. Particulars: buffer. In outline: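 10 mM DMSO stock diluted 50-fold into PBS pH 7.4 or MeOH. Shaken for 24 h at room temperature, centrifuged and filtered at 0.45 µm. Analysed by LC-MS-MS; solubility taken as the PBS/MeOH mass-signal area ratio.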
The test system of series [3] is Plasmodium falciparum. Description: Antimalarial activity against chloroquine-sensitive Plasmodium falciparum F32. The class given is functional, organism-based. The method in brief: (§1)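 Asexual P. falciparum kept continuously on human erythrocytes; modified semiautomated microdilution method. Serially diluted drug added to asynchronous cultures (0.5% parasitemia, 1% final hematocrit) for 24 h at 37 °C, then [3H]hypoxanthine added per well. Growth inhibition from incorporated radioactivity relative to drug-free control on the same plate; IC50 from concentration-response curve, mean of three independent experiments.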

The target of series [4] is T1, Aminopeptidase N (Sus scrofa) (UniProt P15145).
T1 sequence (whole entry): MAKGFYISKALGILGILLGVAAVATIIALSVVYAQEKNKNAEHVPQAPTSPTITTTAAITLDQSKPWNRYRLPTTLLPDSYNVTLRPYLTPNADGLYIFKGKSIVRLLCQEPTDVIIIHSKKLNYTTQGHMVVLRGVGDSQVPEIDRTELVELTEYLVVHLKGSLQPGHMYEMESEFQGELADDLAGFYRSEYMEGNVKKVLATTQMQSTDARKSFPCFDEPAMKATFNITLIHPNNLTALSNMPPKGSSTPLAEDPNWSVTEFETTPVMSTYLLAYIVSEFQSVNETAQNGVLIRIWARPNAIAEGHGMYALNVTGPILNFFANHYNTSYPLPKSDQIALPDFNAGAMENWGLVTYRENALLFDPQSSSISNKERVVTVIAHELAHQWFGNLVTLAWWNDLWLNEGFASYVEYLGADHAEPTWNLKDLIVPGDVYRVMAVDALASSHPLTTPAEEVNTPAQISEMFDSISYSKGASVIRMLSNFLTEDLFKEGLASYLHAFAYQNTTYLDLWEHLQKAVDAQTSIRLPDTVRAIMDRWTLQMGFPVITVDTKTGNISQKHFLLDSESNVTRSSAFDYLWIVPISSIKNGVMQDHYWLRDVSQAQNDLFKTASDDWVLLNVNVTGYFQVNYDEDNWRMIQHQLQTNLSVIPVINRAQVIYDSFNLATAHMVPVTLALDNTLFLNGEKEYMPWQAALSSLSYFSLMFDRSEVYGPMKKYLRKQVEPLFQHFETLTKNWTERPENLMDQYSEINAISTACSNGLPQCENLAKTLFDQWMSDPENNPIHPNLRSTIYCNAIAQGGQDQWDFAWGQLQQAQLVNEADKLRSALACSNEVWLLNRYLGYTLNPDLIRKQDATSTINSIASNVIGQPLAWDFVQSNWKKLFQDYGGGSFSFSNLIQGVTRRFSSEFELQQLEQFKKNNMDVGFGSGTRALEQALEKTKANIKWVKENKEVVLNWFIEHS
Kind of series: Inhibition of pig kidney microsomal APN at 10 uM. In outline:
(§2)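 Porcine kidney microsomal APN (ammonium sulfate suspension) diluted 600-fold in 25 mM Tris-HCl pH 7.4. Preincubated with inhibitor for 10 min at room temperature, then Leu-pNA added (0.3 mM stock). Hydrolysis followed at 405 nm at room temperature. Rates normalized to a no-inhibitor control. Single point at 10 µM; IC50 from concentration-velocity curves. Bestatin used as reference.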

The nature of series [5]: Distribution coefficient, log D at pH 7.4. The class given is physicochemical. Particulars: octanol/water. The method in brief:
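10 mM DMSO stock added to 1:1 octanol/PBS pH 7.4 and shaken for 2 h at room temperature. Phases separated and each quantified by LC-MS-MS. Log D taken as the log of the octanol/PBS concentration ratio from mass signals.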

In series [6] the target is T2, Aminopeptidase N (Sus scrofa, UniProt P15145).
T2 sequence (P15145 whole entry): T1 sequence (whole entry)
Description: Inhibition of pig kidney microsomal APN. In outline:
as §2

Series [7] in a line: Selectivity ratio, IC50 for pig APN /IC50 for Plasmodium falciparum FcB1 M1. In outline: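 Ratio of IC50 values (APN/PfA-M1) from two parallel assays: native PfA-M1 purified from P. falciparum FcB1 (diluted 10-fold) and porcine kidney microsomal APN (diluted 600-fold), both in 25 mM Tris-HCl pH 7.4. Enzyme was preincubated 10 min at room temperature with inhibitor, then Leu-pNA added (0.3 mM solution). Kinetics were read at 405 nm, initial velocities normalized to no-inhibitor controls, and IC50 was taken from velocity–concentration plots.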

Series [8] has as its target T3, Aminopeptidase N (Plasmodium falciparum FcB1/Columbia) (UniProt O96935).
T3 sequence (whole entry): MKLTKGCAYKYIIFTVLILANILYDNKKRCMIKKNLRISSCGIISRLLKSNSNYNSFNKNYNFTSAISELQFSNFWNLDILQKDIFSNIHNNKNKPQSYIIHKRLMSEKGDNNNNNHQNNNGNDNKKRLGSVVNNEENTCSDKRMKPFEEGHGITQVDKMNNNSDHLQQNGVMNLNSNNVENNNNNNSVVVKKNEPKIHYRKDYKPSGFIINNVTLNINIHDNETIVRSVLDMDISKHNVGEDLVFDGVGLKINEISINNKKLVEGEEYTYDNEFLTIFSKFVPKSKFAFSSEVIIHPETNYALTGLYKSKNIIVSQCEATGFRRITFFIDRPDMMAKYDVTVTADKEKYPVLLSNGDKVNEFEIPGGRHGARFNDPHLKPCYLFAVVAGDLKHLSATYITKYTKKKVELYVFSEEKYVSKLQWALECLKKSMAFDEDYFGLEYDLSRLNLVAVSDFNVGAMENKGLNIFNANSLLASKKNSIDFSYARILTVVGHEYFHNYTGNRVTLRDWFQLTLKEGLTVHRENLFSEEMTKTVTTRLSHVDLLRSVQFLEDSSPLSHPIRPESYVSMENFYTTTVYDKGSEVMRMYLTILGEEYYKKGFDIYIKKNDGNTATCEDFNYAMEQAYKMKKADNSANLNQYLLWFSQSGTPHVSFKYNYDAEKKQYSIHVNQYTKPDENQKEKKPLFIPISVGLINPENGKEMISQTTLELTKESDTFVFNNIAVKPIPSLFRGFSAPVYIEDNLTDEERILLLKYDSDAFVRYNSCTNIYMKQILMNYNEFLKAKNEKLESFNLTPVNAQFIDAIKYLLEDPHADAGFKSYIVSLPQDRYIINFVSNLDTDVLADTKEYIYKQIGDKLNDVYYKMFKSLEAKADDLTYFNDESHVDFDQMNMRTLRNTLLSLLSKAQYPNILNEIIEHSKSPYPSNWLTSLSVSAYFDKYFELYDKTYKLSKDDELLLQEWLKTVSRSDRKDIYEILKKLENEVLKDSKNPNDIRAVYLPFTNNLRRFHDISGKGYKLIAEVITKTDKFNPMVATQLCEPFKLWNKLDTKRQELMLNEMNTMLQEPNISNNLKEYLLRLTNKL
Kind of series: Inhibition of Plasmodium falciparum FcB1 M1 aminopeptidase at 10 uM. In outline:
(§3)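 Native enzyme purified from P. falciparum FcB1, diluted 10-fold in 25 mM Tris-HCl pH 7.4. Preincubated with inhibitor for 10 min at room temperature, then Leu-pNA substrate added (0.3 mM stock, Km 0.099 mM). Kinetics followed at 405 nm at room temperature. Initial velocities normalized to a no-inhibitor control. Single-point screen at 10 µM; IC50 from velocity versus inhibitor concentration curves. Bestatin used as reference.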

For series [9], the target named is T4, Aminopeptidase N (Plasmodium falciparum FcB1/Columbia, UniProt O96935).
T4 sequence (O96935 whole entry): T3 sequence (whole entry)
Description: Inhibition of Plasmodium falciparum FcB1 M1 aminopeptidase. In outline: as §3

Series [10] concerns Plasmodium falciparum. Kind of series: Antimalarial activity against chloroquine-resistant Plasmodium falciparum FcB1. The class given is functional, organism-based. In outline: as §1

With `O=C(NO)C(Cc1ccccc1)C(=O)NCc1ccc(F)cc1` (stereo not given), in [1], the half-life was 45 min. Further, the solubility – broadly, the dissolved amount per volume that the medium holds – in series [2] is greater than 200 µM. Moreover, the IC50 (commonly the concentration that gives 50% inhibition) with Plasmodium falciparum [3] came to 57 µM; on Aminopeptidase N [6] it was 3.62 µM; against Aminopeptidase N [9] it was 0.027 µM; with Plasmodium falciparum [10], 59 µM. The inhibition (usually the change of the read-out against control, counted positive when it falls) in series [4] stood at 72%; in [8], 91%. Moreover, the logD (as a rule, lipophilicity at a set pH, counting ionised and neutral species) in series [5] amounted to 1.2. Moreover, the Ratio IC50 in series [7] is 134.
